The record followed here is ChEMBL document CHEMBL3352026, “Structure-activity relationship of highly potent galactonoamidine inhibitors toward β-galactosidase (Aspergillus oryzae)” (J Med Chem, 2014).

Molecular target in one assay: not listed separately
Nature of the assay: Inhibition of Aspergillus niger beta-glucosidase.
The Ki is a dissociation constant, usually derived from enzyme kinetics or from competition with a known ligand. Compound `OC[C@H]1N/C(=N/CCc2ccccc2)[C@H](O)[C@@H](O)[C@H]1O` came in with a Ki of at most 1.2 nM.

Molecular target in the next assay: not listed separately
Nature of the assay: Inhibition of almond beta-glucosidase. On the set-up: species or system Prunus dulcis.
Take `OC[C@H]1N/C(=N/CCc2ccccc2)[C@H](O)[C@@H](O)[C@H]1O`: the Ki was at most 1.2 nM.

In the next assay the target is T1, Beta-galactosidase (Aspergillus oryzae, UniProt Q2U7N3).
T1 sequence (Q2U7N3 whole entry): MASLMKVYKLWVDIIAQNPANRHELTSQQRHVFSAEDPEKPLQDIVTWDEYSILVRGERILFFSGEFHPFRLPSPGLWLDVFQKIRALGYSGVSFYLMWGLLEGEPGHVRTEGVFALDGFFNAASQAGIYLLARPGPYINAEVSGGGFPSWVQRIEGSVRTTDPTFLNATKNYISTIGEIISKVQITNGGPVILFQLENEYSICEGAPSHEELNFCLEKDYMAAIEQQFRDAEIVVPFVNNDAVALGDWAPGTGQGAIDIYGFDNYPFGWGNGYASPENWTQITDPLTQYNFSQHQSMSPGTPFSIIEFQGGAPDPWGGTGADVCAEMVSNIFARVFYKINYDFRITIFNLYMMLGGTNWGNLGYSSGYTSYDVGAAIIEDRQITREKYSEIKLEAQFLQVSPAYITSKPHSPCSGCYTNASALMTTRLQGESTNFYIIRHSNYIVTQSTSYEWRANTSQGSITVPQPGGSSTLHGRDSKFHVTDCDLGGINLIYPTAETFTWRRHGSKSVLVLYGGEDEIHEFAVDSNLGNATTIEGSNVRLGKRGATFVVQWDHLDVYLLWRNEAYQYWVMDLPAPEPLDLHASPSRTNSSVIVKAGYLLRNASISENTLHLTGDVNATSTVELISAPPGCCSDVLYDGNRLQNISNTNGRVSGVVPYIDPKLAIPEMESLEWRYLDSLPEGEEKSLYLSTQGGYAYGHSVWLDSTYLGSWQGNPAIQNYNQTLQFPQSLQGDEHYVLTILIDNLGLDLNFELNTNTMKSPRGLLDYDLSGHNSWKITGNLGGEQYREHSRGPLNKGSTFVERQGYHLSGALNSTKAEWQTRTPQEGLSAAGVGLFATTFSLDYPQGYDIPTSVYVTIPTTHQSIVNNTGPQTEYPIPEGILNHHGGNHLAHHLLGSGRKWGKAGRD
Nature of the assay: Inhibition of Aspergillus oryzae beta-galactosidase using 2-chloro-4-nitrophenyl beta-Dgalactopyranoside as substrate by spectrophotometry. The method, boiled down:
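Dextrin-stabilised lyophilised A. oryzae enzyme in 50 mM acetate, pH 5.00, 30 °C, 100 μL. Substrate plus inhibitor preincubated 30 min before enzyme addition. 2-chloro-4-nitrophenolate read at 405 nm. […] For IC50, substrate was fixed, inhibitor 5 × 10⁻⁴–50 μM, read at 60 min against blanks, in duplicate.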
As a reminder, the IC50 is the point on the concentration scale where inhibition reaches its midpoint. A low value points to greater potency in that assay. In turn, `Cc1ccc(C/N=C2\N[C@H](CO)[C@H](O)[C@H](O)[C@H]2O)cc1` displayed an IC50 of 36 nM and a Ki of 8 nM.
With `OC[C@H]1N/C(=N\CC2CC2)[C@H](O)[C@@H](O)[C@H]1O`, 0.86 nM corresponded to half-maximal inhibition (IC50) and the Ki stood at 9.5 nM.
As for `Cc1ccccc1C/N=C1\N[C@H](CO)[C@H](O)[C@H](O)[C@H]1O`, affinity was put at a Ki of 23.6 nM.
As for `COc1ccc(C/N=C2\N[C@H](CO)[C@H](O)[C@H](O)[C@H]2O)cc1`, the affinity corresponds to a Ki of 17.1 nM.
Still for that read-out and setting: the figure for `OC[C@H]1N/C(=N\Cc2ccccc2F)[C@H](O)[C@@H](O)[C@H]1O` is 16.1 nM; for `O=C1N[C@H](CO)[C@H](O)[C@H](O)[C@H]1O` it is 615 nM; for `OC[C@H]1N/C(=N\C2CC2)[C@H](O)[C@@H](O)[C@H]1O` it is 31.9 nM.
Still for that read-out and setting: the figure for `N=C1N[C@H](CO)[C@H](O)[C@H](O)[C@H]1O` is 150 nM; for `CCC/N=C1\N[C@H](CO)[C@H](O)[C@H](O)[C@H]1O` it is 149 nM; for `Cc1cccc(C/N=C2\N[C@H](CO)[C@H](O)[C@H](O)[C@H]2O)c1` it is 29.4 nM.
Compound `OC[C@H]1N/C(=N\Cc2cccc(F)c2)[C@H](O)[C@@H](O)[C@H]1O` registered a Ki of 20.3 nM.
With `OC[C@H]1N/C(=N\CCCc2ccccc2)[C@H](O)[C@@H](O)[C@H]1O`, 36 nM corresponded to half-maximal inhibition (IC50) and the affinity corresponds to a Ki of 8.6 nM.
Turning to `CCCCCCCCCCCC/N=C1\N[C@H](CO)[C@H](O)[C@H](O)[C@H]1O`, the Ki is 48.4 nM. In other words, the double-digit nanomolar range.
As for `OC[C@H]1N/C(=N\Cc2ccccc2)[C@H](O)[C@@H](O)[C@H]1O`, the Ki amounted to 21.1 nM.
For `OC[C@H]1N/C(=N\C2CCCCC2)[C@H](O)[C@@H](O)[C@H]1O`, the IC50 came out at 4800 nM and the Ki is 602 nM.
In turn, `OC[C@H]1N/C(=N\Cc2ccc(F)cc2)[C@H](O)[C@@H](O)[C@H]1O` registered a Ki of 10.1 nM.
Turning to `OC[C@H]1N/C(=N\Cc2ccc(C(F)(F)F)cc2)[C@H](O)[C@@H](O)[C@H]1O`, affinity was put at a Ki of 15.7 nM.
On to `OC[C@H]1N/C(=N\CC2CCCCCC2)[C@H](O)[C@@H](O)[C@H]1O`, for which it took 36 nM to reach half-maximal inhibition (IC50) and affinity was put at a Ki of 6.3 nM.
With `CCCCC(CC)/N=C1\N[C@H](CO)[C@H](O)[C@H](O)[C@H]1O` (stereo partly drawn), the IC50 turned out to be 22 nM and the affinity, expressed as Ki, was 7.8 nM.
As for `OC[C@H]1N/C(=N\CC2CCCCC2)[C@H](O)[C@@H](O)[C@H]1O`, the IC50 is 22 nM and the affinity corresponds to a Ki of 11.3 nM.
With `CC(C)(C)c1ccc(C/N=C2\N[C@H](CO)[C@H](O)[C@H](O)[C@H]2O)cc1`, the Ki worked out at 20.6 nM.
`CCCCCCC/N=C1\N[C@H](CO)[C@H](O)[C@H](O)[C@H]1O` gave an IC50 of 107 nM and a Ki of 10.8 nM.

Molecular target in the next assay: not listed separately
As to the kind of experiment: Inhibition of Caldicellulosiruptor saccharolyticus beta-glucosidase.
In turn, `OC[C@H]1N/C(=N/CCc2ccccc2)[C@H](O)[C@@H](O)[C@H]1O` displayed a Ki of at most 1.2 nM.
